Measurements from ChEMBL document CHEMBL3600295, “Synthesis and biological evaluation of a series of fatty acid amides from Echinacea” (Bioorg Med Chem Lett, 2015).
Calls of active or inactive are those of the source. No cut-off for these calls is given here.

Tests used:
[1] = tested on: RAW264.7; assay: Cytotoxicity against mouse RAW264.7 cells at 100 uM incubated for 18 hrs by LDH release assay; assay type: cell-based; details: raw264.7, 18 h
Summary of the method: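 RAW 264.7 murine macrophage-like cells were treated with compound for 18 h. Culture supernatants were then collected and assayed for lactate dehydrogenase activity released from dead or dying cells, using a commercial LDH cytotoxicity kit. Vehicle and lysis-buffer controls were included. Data are means ± SD, n = 2.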

[2] = tested on: RAW264.7; assay: Effect on TNFalpha production in mouse RAW264.7 cells at 100 uM incubated for 18 hrs by ELISA method; assay type: cell-based; details: raw264.7, 18 h
Summary of the method: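 Compound alone, without LPS, was added to RAW 264.7 murine macrophage-like cells and incubated 18 h. TNF-α in culture supernatants was quantified by commercial ELISA and compared with levels from unstimulated cells.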

[3] = tested on: RAW264.7; assay: Inhibition of LPS-induced TNFalpha production in mouse RAW264.7 cells at 100 uM incubated for 18 hrs by ELISA method; assay type: functional; details: for inhibition at 100 µM: RAW264.7, 18 h
Summary of the method: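 RAW 264.7 cells were co-treated with compound plus 10 ng/mL LPS (R595) for 18 h. Supernatant TNF-α was measured by commercial ELISA and compared with cells stimulated with LPS only.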

Structure (SMILES)	Activity [1]	Activity [2]	inhibition [3]	inhibition at 100 µM [3] [%]
CCCCCCCCCCCC(=O)NCCCCCC	Non-toxic	Non-toxic	Active	–
CCCCCCCCCCCc1nc(CC(C)C)cs1	Non-toxic	–	inactive	–
CCCCCCC/C=C/C=C/C(=O)NCC(C)C	Non-toxic	Non-toxic	Active	–
CCCCCCCCCC(=O)NCC(C)C [TETRAHYDROPELLITORINE]	Non-toxic	Non-toxic	Active	–
CCCCCCCCCCCc1nc(C(C)C)cs1	Non-toxic	–	inactive	–
CCCCCCCCCCCCNCC(C)C	Toxic	Non-toxic	–	99.8
CCCCCCCCC/C=C/C(=O)NCc1ccccc1	Non-toxic	Non-toxic	–	29.8
CCCCCCCCCCCC(=O)NCC(C)C	Non-toxic	Non-toxic	Active	–
CCCCCCCC(=O)NCC(C)C	Non-toxic	Non-toxic	Active	–
CCCCCCCCC/C=C/C(=O)NCC(C)C	Non-toxic	Non-toxic	Active	–
CCCC(=O)NCC(C)C	Non-toxic	Non-toxic	Active	–
CCCCCCCCCCCC(=O)NCC(C)CC (stereo not drawn)	Non-toxic	Non-toxic	Active	–
CCCCCC(=O)NCC(C)C	Non-toxic	Non-toxic	Active	–
CCCCCCCCC/C=C/C(=O)NCC(C)CC (stereo not drawn)	Toxic	Non-toxic	Active	–
CCCCCCCCCCCC(=O)NCc1ccccc1 [N-BENZYLDODECANAMIDE]	Non-toxic	Non-toxic	–	32.4
